The text below walks through data of ChEMBL document CHEMBL1156462, “Seco-pregnane steroids target the subgenomic RNA of alphavirus-like RNA viruses” (Proc Natl Acad Sci U S A, 2007).

Data set [1] has as its system Tobacco mosaic virus. Nature of the data set: Inhibition of TMV U1 multiplication in tobacco BY2 protoplast at 40 nM assessed as inhibition of local lesions on Chenopodium quinoa leaves by local lesion assay after 3 days postinfection. It counts as functional. To be noted: U1, 72 h. Put shortly: (§1)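 TMV premixed with compound at a range of concentrations used to inoculate tobacco BY-2 protoplasts; virus multiplication then assayed by counting local lesions on the local lesion host Chenopodium quinoa.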

The subject of data set [2] is Tobacco mosaic virus. In words: Inhibition of TMV U1 multiplication in tobacco BY2 protoplast at 20 nM assessed as inhibition of local lesions on Chenopodium quinoa leaves by local lesion assay after 3 days postinfection. The class given is functional. The conditions noted are these: U1, 72 h. Put shortly: as §1
Data set [3] relates to Tobacco mosaic virus. Nature of the data set: Inhibition of TMV U1 multiplication in tobacco BY2 protoplast at 40 nM assessed as local lesion size on Chenopodium quinoa leaves by local lesion assay. The class given is functional.
The subject of data set [4] is Tobacco mosaic virus. In words: Inhibition of TMV U1 multiplication in tobacco BY2 protoplast at 10 nM assessed as inhibition of local lesions on Chenopodium quinoa leaves by local lesion assay after 3 days postinfection. The conditions noted are these: U1, 72 h. The class given is functional. Put shortly: as §1
In data set [5] the test system is Tobacco mosaic virus. In words: Inhibition of TMV U1 multiplication in tobacco BY2 protoplast at 10 nM assessed as local lesion size on Chenopodium quinoa leaves by local lesion assay. It counts as functional.
For data set [6], the system named is Tobacco mosaic virus. Nature of the data set: Inhibition of TMV U1 multiplication in tobacco BY2 protoplast at 50 nM assessed as inhibition of local lesions on Chenopodium quinoa leaves by local lesion assay after 3 days postinfection. The class given is functional. The conditions noted are these: U1, 72 h. In outline:
as §1

The test system of data set [7] is Tobacco mosaic virus. Nature of the data set: Inhibition of TMV U1 multiplication in tobacco BY2 protoplast at 30 nM assessed as local lesion size on Chenopodium quinoa leaves by local lesion assay. The class given is functional.
Data set [8] in a line: Growth inhibition of hamster BHK21 cells at 100 nM after 48 hrs. The conditions noted are these: bhk-21, 48 h, 0.1 µM. The class given is cell-based, Mesocricetus auratus. In outline: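 BHK-21 cells mock-infected and incubated with 100 nM compound for 48 h; cell morphology and growth examined by light microscopy.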
In data set [9] the test system is Tobacco mosaic virus. In words: Antiviral activity against GFP-fused TMV U1 infected Nicotiana tabacum cv K326 plant leaves assessed as inhibition of virus movement by GFP fluorescence assay. It counts as functional, organism-based.
For data set [10], the system named is Tobacco mosaic virus. Nature of the data set: Inhibition of TMV U1 replication in tobacco BY2 protoplast at 50 nM by local lesion assay using Chenopodium quinoa leaves. It counts as functional, organism-based. In outline:
as §1

Data set [11] concerns Tobacco mosaic virus. In words: Inhibition of TMV U1 multiplication in tobacco BY2 protoplast at 20 nM assessed as local lesion size on Chenopodium quinoa leaves by local lesion assay. The class given is functional.
Data set [12] relates to Tobacco mosaic virus. In words: Inhibition of TMV U1 multiplication in tobacco BY2 protoplast at 50 nM assessed as local lesion size on Chenopodium quinoa leaves by local lesion assay. It counts as functional.
Data set [13] relates to Tobacco mosaic virus. Nature of the data set: Inhibition of TMV U1 multiplication in tobacco BY2 protoplast at 30 nM assessed as inhibition of local lesions on Chenopodium quinoa leaves by local lesion assay after 3 days postinfection. It counts as functional. The conditions noted are these: U1, 72 h. In outline:
as §1

In data set [14] the test system is Tobacco mosaic virus. In words: Decrease in TMV U1 coat protein level in TMV infected tobacco BY2 protoplast at 50 nM by Western blot analysis. The class given is functional, organism-based. In outline: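 BY-2 protoplasts (5 ml, 1.5 × 10⁶/ml) infected with TMV pretreated with compound; total protein extracted and coat protein detected by Western blot.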
(A western blot detects proteins with antibodies after separation by electrophoresis.)

Another data set deals with Sindbis virus. In words: Antiviral activity against Sindbis virus XJ160 in BHK21 cells assessed as reduction of virus-induced cytopathic effect after 24 hrs. The class given is functional, organism-based. The conditions noted are these: BHK-21. In outline: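 SINV XJ-160 (2 × 10⁵ pfu/ml, thrice plaque-purified) treated with compound for 15 min, adsorbed 1 h to BHK-21 cells at MOI 0.01 in quadruplicate; washed, fresh DMEM with 5% FBS added, cells kept at 37°C, 5% CO₂. Cytopathic morphology scored by light microscopy at 24 hpi.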
A general note: Protection from cytopathic effect is a common read-out in antiviral testing.

The test system of data set [15] is Tobacco mosaic virus. In words: Inhibition of TMV U1 replication in tobacco BY2 protoplast by local lesion assay using Chenopodium quinoa leaves. The class given is functional, organism-based. Put shortly:
as §1

The test system of data set [16] is Tobacco mosaic virus. In words: Antiviral activity against TMV U1 infected Nicotiana tabacum cv K326 plant leaves assessed as inhibition of systemic virus infection. The class given is functional, organism-based.

Active and inactive are the calls of the source. The calls are words filed in the database; no cut-off is given here.

As to `C[C@]12OC=C3CC[C@H]4[C@@H](CC=C5C[C@@H](O)CC[C@@]54C)C(=O)OC(CO1)[C@@H]32` (stereo not given in full) [GLAUCOGENIN C], in the data set with Tobacco mosaic virus [1], the inhibition at 0.04 µM stood at 85%. For the same compound, in the data set on Tobacco mosaic virus [2], the inhibition at 0.02 µM stood at 60%. For the same compound, the Activity with Tobacco mosaic virus [3] is on record as 1.3 mm; in the data set with Tobacco mosaic virus [5], 2.1 mm; in the data set with Tobacco mosaic virus [7], 1.5 mm; in data set [8], “Non-toxic”; in the data set on Tobacco mosaic virus [11], 1.9 mm; with Tobacco mosaic virus [12], 0 mm. The Activity result in the data set on Sindbis virus is “Dose-dependent effect”. Also, the inhibition at 0.01 µM in the data set on Tobacco mosaic virus [4] was 17%. Also, in the data set on Tobacco mosaic virus [6], the inhibition at 0.05 µM stood at 100%. Further, the result in the data set on Tobacco mosaic virus [9], with Tobacco mosaic virus [10] and in the data set on Tobacco mosaic virus [14] was Active. Further, the inhibition at 0.03 µM in the data set with Tobacco mosaic virus [13] was determined as 79%. Moreover, the midpoint of inhibition in the data set on Tobacco mosaic virus [15], the IC50, lay at 17 nM.

For the compound `CO[C@@H]1C[C@@H](O[C@H]2CC[C@@]3(C)C(=CC[C@H]4C(=O)OC5CO[C@]6(C)OC=C(CC[C@@H]43)[C@H]56)C2)O[C@H](C)[C@H]1O[C@H]1C[C@H](O)[C@H](O[C@H]2C[C@@H](OC)[C@@H](O[C@@H]3O[C@H](CO)[C@@H](O[C@@H]4O[C@H](CO)[C@@H](O)[C@H](O)[C@H]4O)[C@H](O)[C@H]3O)[C@H](C)O2)[C@@H](C)O1` (stereo not given in full) [PANICULATUMOSIDE E], in the data set on Tobacco mosaic virus [1], the inhibition at 0.04 µM is 87%. The inhibition at 0.02 µM in the data set with Tobacco mosaic virus [2] was found to be 38%. In addition, the Activity with Tobacco mosaic virus [3] is on record as 1.1 mm; in the data set on Tobacco mosaic virus [5], 1.6 mm; in the data set on Tobacco mosaic virus [7], 1.2 mm; in data set [8], “Non-toxic”; in the data set with Tobacco mosaic virus [11], 1.3 mm; in the data set with Tobacco mosaic virus [12] it was 0 mm. For the same compound, the Activity result in the data set on Sindbis virus was “Dose-dependent effect”. Besides, in the data set on Tobacco mosaic virus [4], the inhibition at 0.01 µM was 16%. Moreover, the result in the data set with Tobacco mosaic virus [16], with Tobacco mosaic virus [9], in the data set with Tobacco mosaic virus [10] and with Tobacco mosaic virus [14] was Active. Moreover, in the data set on Tobacco mosaic virus [6], the inhibition at 0.05 µM amounted to 100%. Besides, the inhibition at 0.03 µM in the data set on Tobacco mosaic virus [13] was found to be 73%. For the same compound, the IC50 with Tobacco mosaic virus [15] worked out at 25 nM.

For `CO[C@@H]1C[C@H](O[C@H]2CC[C@@]3(C)C(=CC[C@H]4C(=O)OC5CO[C@]6(C)OC=C(CC[C@@H]43)[C@H]56)C2)O[C@H](C)[C@H]1O` (stereo not given in full) [CYNATRATOSIDE A], the inhibition at 0.04 µM in the data set with Tobacco mosaic virus [1] stood at 93%. Besides, the inhibition at 0.02 µM in the data set with Tobacco mosaic virus [2] amounted to 37%. In addition, the Activity is 1.2 mm in the data set with Tobacco mosaic virus [3]; 2.3 mm in the data set with Tobacco mosaic virus [5]; 1.5 mm with Tobacco mosaic virus [7]; “Non-toxic” in [8]; 1.8 mm in the data set on Tobacco mosaic virus [11]; 0 mm in the data set on Tobacco mosaic virus [12]. Moreover, the Activity result in the data set on Sindbis virus is “Dose-dependent effect”. The inhibition at 0.01 µM in the data set on Tobacco mosaic virus [4] was 20%. Also, the inhibition at 0.05 µM with Tobacco mosaic virus [6] is 100%. Besides, the outcome in the data set on Tobacco mosaic virus [10] and in the data set on Tobacco mosaic virus [14] was Active. Further, the inhibition at 0.03 µM with Tobacco mosaic virus [13] was found to be 87%. In the data set with Tobacco mosaic virus [15], this compound displayed an IC50 of 25 nM.

`CO[C@H]1C[C@H](O[C@H]2[C@@H](OC)C[C@H](O[C@@H]3[C@@H](C)O[C@H](O[C@H]4CC[C@@]5(C)C(=CC[C@H]6C(=O)OC7CO[C@]8(C)OC=C(CC[C@@H]65)[C@H]78)C4)C[C@H]3OC)O[C@@H]2C)O[C@@H](C)[C@@H]1O[C@@H]1O[C@H](CO)[C@@H](O[C@@H]2O[C@H](CO)[C@@H](O)[C@H](O)[C@H]2O)[C@H](O)[C@H]1O` (stereo not given in full) [PANICULATUMOSIDE D]: in the data set on Tobacco mosaic virus [1], the inhibition at 0.04 µM turned out to be 88%. In the data set with Tobacco mosaic virus [2], the inhibition at 0.02 µM was 31%. Besides, the Activity in the data set on Tobacco mosaic virus [3] is reported as 1.2 mm; with Tobacco mosaic virus [5], 1.7 mm; in the data set with Tobacco mosaic virus [7], 1.4 mm; in data set [8] it was “Non-toxic”; in the data set on Tobacco mosaic virus [11], 1.6 mm; in the data set on Tobacco mosaic virus [12], 0 mm. For the same compound, the Activity result in the data set on Sindbis virus was “Dose-dependent effect”. Moreover, the inhibition at 0.01 µM in the data set with Tobacco mosaic virus [4] turned out to be 6%. For the same compound, the outcome in the data set with Tobacco mosaic virus [16], in the data set with Tobacco mosaic virus [9], in the data set on Tobacco mosaic virus [10] and with Tobacco mosaic virus [14] was Active. Besides, the inhibition at 0.05 µM with Tobacco mosaic virus [6] came out at 100%. In addition, the inhibition at 0.03 µM in the data set on Tobacco mosaic virus [13] was 79%. Moreover, 25 nM corresponded to half-maximal inhibition with Tobacco mosaic virus [15] (IC50).

In general, inhibition refers to the share of the control response that was lost under treatment. The IC50 is the concentration at which inhibition is half-maximal.
